Experimental data published in PMC5809185 (Parasitology international, 2018).
Read-outs that look alike come from different tables or passages of the source.

Assays:
[1] = test system: murine-derived macrophage (NR-9456); assay: Cell toxicity assay; type: cell-based; details: read-out: NR-9456 IC50, 24 h
In short: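 Bone marrow-derived murine macrophages kept in D10 (DMEM, 10% heat-inactivated bovine serum, 2 mM L-glutamine, penicillin/streptomycin, 20% Medium 199, gentamicin) at 37°C, 5% CO2. Grown to confluence in 96-well plates, then exposed to test compound at 0 to 100 μM for 24 h. Alamar blue added for 4 h, and fluorescence read for IC50.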

[2] = test system: five mammalian cell lines (HFF, HEK293, HC04, RAJI, NR-9456); assay: Cytotoxicity across five mammalian cell lines / in vitro therapeutic index; type: cell-based; details: at the concentrations tested
[3] = test system: Salmonella typhimurium (TA100 strain); assay: Bacterial reverse mutation; type: cell-based; details: for Ames Assay (TA100): 3x the averaged T. gondii IC50, 48 replicates, point mutagenicity
[4] = test system: T. gondii RH-dTom tachyzoites in pretreated HFF cells; assay: Host cell pre-treatment assay; type: cell-based, Toxoplasma gondii; details: HFF cells exposed to 10 μM for 24 h, washed, then infected with RH-dTom
In short: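 HFF seeded at 20,000 cells/well in D10 and grown to confluence. Treated with 10 μM test compound for 24 h, then washed three times with D10 media. Infected with 2,000 RH-dTom (red fluorescent dTomato) tachyzoites. Parasite growth read by fluorescence at day 5 (methods) or day 4 (figure legend) post-infection. Run in triplicate.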

human albumin column = human albumin column (Homo sapiens, UniProt P02768); assay: Chromatography-based protein binding; type: in vitro ADME; details: plasma protein binding estimated using a chromatographic method
[5] = Partition coefficient by gradient HPLC; type: physicochemical
[6] = Kinetic aqueous solubility by nephelometry; type: physicochemical; details: pH 6.5 phosphate buffer; 30 min at room temperature; 1% DMSO
[7] = Metabolic stability in human liver microsomes; type: in vitro ADME; details: for CLint, in vitro / T1/2: 1 μM, 0.4 mg/mL protein
[8] = Metabolic stability in mouse liver microsomes; type: in vitro ADME; details: for CLint, in vitro / T1/2: 1 μM, 0.4 mg/mL protein
[9] = test system: T. gondii RH-dTom tachyzoites; assay: In vivo T. gondii survival study; set-up: species or system Swiss Webster CFW mice; details: lethal dose of T. gondii strain RH tachyzoites
[10] = test system: Human foreskin fibroblast (HFF); details: read-out: HFF IC50; cytotoxicity; ref Guigemende 2010; cited from earlier work
kidney (HEK293) = details: read-out: HEK293 IC50; cytotoxicity; ref Guigemende 2010; cited from earlier work
hepatocytes (HC04) = details: read-out: HC04 IC50; cytotoxicity; ref Guigemende 2010; cited from earlier work
B lymphocyte (RAJI) = details: read-out: RAJI IC50; cytotoxicity; ref Guigemende 2010; cited from earlier work
T. gondii PRU-dTom = assay: T. gondii PRU-dTom; type: cell-based; details: Toxoplasma gondii, 120 h, read-out: T. gondii PRU-dTom IC50
In short: (§1)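 Confluent HFF (20,000 cells/well, D10, 37°C, 5% CO2) infected with 2,000 dTomato-expressing tachyzoites (type I RH or type II PRU). Invasion allowed for 12 h, then media replaced. Test compound added at 0 to 100 μM in duplicate. Parasite fluorescence read at day 5 post-infection for IC50.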

T. gondii = T. gondii inhibition in vitro; type: cell-based, Toxoplasma gondii
In short: as §1

[11] = cytotoxicity, 0 to 100 μM, Alamar blue

Sequence of human albumin column (P02768 25-609): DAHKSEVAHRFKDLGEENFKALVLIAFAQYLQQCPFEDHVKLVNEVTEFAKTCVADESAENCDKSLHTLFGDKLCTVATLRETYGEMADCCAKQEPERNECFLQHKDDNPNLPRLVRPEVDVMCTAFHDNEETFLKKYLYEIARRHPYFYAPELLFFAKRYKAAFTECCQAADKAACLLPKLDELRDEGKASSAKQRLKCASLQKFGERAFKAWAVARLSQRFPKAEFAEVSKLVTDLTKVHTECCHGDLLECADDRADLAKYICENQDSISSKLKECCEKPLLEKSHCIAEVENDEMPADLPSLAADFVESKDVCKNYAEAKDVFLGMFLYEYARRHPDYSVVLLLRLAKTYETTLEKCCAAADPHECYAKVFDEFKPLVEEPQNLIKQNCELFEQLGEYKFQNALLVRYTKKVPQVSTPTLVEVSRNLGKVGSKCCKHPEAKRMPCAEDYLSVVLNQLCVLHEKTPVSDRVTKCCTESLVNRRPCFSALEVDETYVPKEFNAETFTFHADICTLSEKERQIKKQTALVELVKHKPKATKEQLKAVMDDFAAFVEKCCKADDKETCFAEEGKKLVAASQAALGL

SMILES | IC50 [1, 11] | Cell lines whose growth was inhibited [2] | Ames Assay (TA100) [3] | Decrease of T. gondii growth after host cell pre-treatment [4] | cPPB (% bound) (human albumin column) | gLogD (pH 7.4) [5] | Sol6.5 kinetic solubility [6] | Predicted EH (hepatic extraction ratio) [7] | CLint, in vitro [7] | T1/2 [7] | CLint, in vitro [8] | T1/2 [8] | IC50 [10] | IC50 (kidney (HEK293)) | IC50 (hepatocytes (HC04)) | IC50 (B lymphocyte (RAJI)) | other results
CCOc1ccc(/C=C/c2nc(=O)c3ccccc3o2)cc1 [KG3] | > 100 µM | did not inhibit the growth of any of the five cell lines | Negative | 21% | 99 % bound | 2.8 | 1.2 to 2.2 µg/mL | 0.88 | 129 μL/min/mg protein | 9 min | >886 μL/min/mg protein | <2 min | > 40 µM | > 40 µM | > 40 µM | > 40 µM | Mice spared (survival) ([9]; 20 mg/kg IP twice daily): 33%
CC(C)(C)c1cc(C2C(C#N)=C(N)OC3=C2C(=O)CCC3)cc(C(C)(C)C)c1O (stereo not drawn) [KG7] | > 100 µM | 2/5 | Negative | no effect | 93 % bound | 3.9 | 3.1 to 6.3 µg/mL | 0.97 | 746 μL/min/mg protein | 2 min | >886 μL/min/mg protein | <2 min | > 36 µM | > 36 µM | 3 µM | 3 µM | Effect on S. typhimurium growth in Ames assay ([3]; TA100 strain): appeared to inhibit S. typhimurium growth; Predicted EH (hepatic extraction ratio) [8]: >0.94
CC(C)(C)c1cc(/N=N/C(=O)c2ccncc2)cc(C(C)(C)C)c1O [KG8] | > 100 µM | 2/5 | Negative | no effect | >99.5 % bound | 3.9 | 3.1 to 6.3 µg/mL | 0.6 | 37 μL/min/mg protein | 47 min | 180 μL/min/mg protein | 10 min | > 28 µM | 0.97 µM | > 28 µM | 0.68 µM | 
CCc1nc(N)nc(N)c1-c1ccc(Cl)cc1 [Pyrimethamine, reference compound] |  |  |  |  |  |  |  |  |  |  |  |  | > 100 µM | > 100 µM | > 100 µM | > 100 µM | IC50 (T. gondii PRU-dTom): 0.79 µM; IC50 ([1]; Mus musculus, Macrophage): > 100 µM; Mice spared (survival) ([9]; 21 mg/kg): 100%; IC50 (T. gondii; Toxoplasma gondii, read-out: T. gondii IC50 in vitro): 0.25 to 1.5 µM
NNC(=O)c1ccncc1 [isoniazid] |  |  |  |  |  |  |  |  |  |  |  |  |  |  |  |  | Efficacy against Toxoplasma gondii in vitro (T. gondii; data not shown): no efficacy
